Measured values taken from ChEMBL document CHEMBL1129974, “Discovery of HIV-1 integrase inhibitors by pharmacophore searching” (J Med Chem, 1997).
pIC50: −log10 of the molar value.

Legend:
[1] = molecular target: Human immunodeficiency virus type 1 integrase (Human immunodeficiency virus 1) (UniProt Q7ZJM1); experiment: Percentage inhibition was obtained by performing in vitro assay on purified recombinant integrase by strand transfer method at 100 micro g/mL (experiment 1)
Summary of the method: (§1)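 Single concentration of 100 µg/mL tested. Recombinant HIV-1 integrase (200 nM final) preincubated with compound for 30 min at 30 °C in Mn2+/DMSO buffer, then reacted for 60 min with 20 nM 5′-32P-labeled 21-mer LTR duplex. Gel and phosphorimager quantitation of 19-mer 3′-processing and strand transfer products. %I = 100×[1−(D−C)/(N−C)], relative to DNA-alone and DNA+integrase controls.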

[2] = molecular target: Human immunodeficiency virus type 1 integrase (Human immunodeficiency virus 1) (UniProt Q7ZJM1); experiment: Percentage inhibition was obtained by performing in vitro assay on purified recombinant integrase by 3''-processing method at 100 micro g/mL (experiment 2); summary of the method: as §1
[3] = molecular target: Human immunodeficiency virus type 1 integrase (Human immunodeficiency virus 1) (UniProt Q7ZJM1); experiment: Percentage inhibition was obtained by performing in vitro assay on purified recombinant integrase by 3''-processing method at 100 micro g/mL (experiment 1); summary of the method: as §1
[4] = molecular target: Human immunodeficiency virus type 1 integrase (Human immunodeficiency virus 1) (UniProt Q7ZJM1); experiment: Percentage inhibition was obtained by performing in vitro assay on purified recombinant integrase by strand transfer method at 100 micro g/mL (experiment 2); summary of the method: as §1
[5] = molecular target: T1, Human immunodeficiency virus type 1 integrase (Human immunodeficiency virus 1, UniProt Q7ZJM1); experiment: Inhibitory concentration against purified recombinant integrase by strand transfer in vitro assay (experiment 1)
Summary of the method: (§2)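 Recombinant wild-type HIV-1 integrase, final 200 nM, preincubated with inhibitor for 30 min at 30 °C. Buffer: 50 mM NaCl, HEPES/MOPS, 7.5 mM MnCl2 when specified, 10% DMSO, 10% glycerol, BSA, 2-mercaptoethanol. Then 20 nM 5′-32P-labeled 21-mer U5 LTR duplex (AE117/AE118) added for 60 min. Products separated on denaturing 20% urea gel and quantified by phosphorimager. 3′-processing (19-mer) and strand transfer products read in one reaction. IC50 read from plot of concentration vs percent inhibition, several concentrations.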

[6] = molecular target: T1, Human immunodeficiency virus type 1 integrase; experiment: Inhibitory concentration against purified recombinant integrase by strand transfer in vitro assay (experiment 2); summary of the method: as §2
[7] = molecular target: T1, Human immunodeficiency virus type 1 integrase; experiment: Inhibitory concentration against purified recombinant integrase by 3'-processing in vitro assay (experiment 2); summary of the method: as §2
[8] = molecular target: T1, Human immunodeficiency virus type 1 integrase; experiment: Inhibitory concentration against purified recombinant integrase by strand transfer 3D search (experiment 1); summary of the method: as §2
[9] = molecular target: T1, Human immunodeficiency virus type 1 integrase; experiment: Inhibitory concentration against purified recombinant integrase by strand transfer 3D search (experiment 2); summary of the method: as §2
[10] = molecular target: T1, Human immunodeficiency virus type 1 integrase; experiment: Inhibitory concentration against purified recombinant integrase by 3'-processing in 3D search (experiment 1); summary of the method: as §2
[11] = molecular target: T1, Human immunodeficiency virus type 1 integrase; experiment: Inhibitory concentration against purified recombinant integrase by 3'-processing in 3D search (experiment 2); summary of the method: as §2
[12] = molecular target: T1, Human immunodeficiency virus type 1 integrase; experiment: Inhibitory concentration against purified recombinant integrase by 3'-processing in vitro assay (experiment 1); summary of the method: as §2
[13] = molecular target: T1, Human immunodeficiency virus type 1 integrase; experiment: Inhibitory concentration against purified recombinant integrase by strand transfer in vitro assay
[14] = molecular target: T1, Human immunodeficiency virus type 1 integrase; experiment: Inhibitory concentration against purified recombinant integrase by 3'-processing in vitro assay
[15] = molecular target: T1, Human immunodeficiency virus type 1 integrase; experiment: (§3) Inhibitory concentration against purified recombinant integrase by strand transfer 3D search
[16] = molecular target: T1, Human immunodeficiency virus type 1 integrase; experiment: Inhibitory concentration against purified recombinant integrase by 3'-processing in 3D search
[17] = molecular target: T1, Human immunodeficiency virus type 1 integrase; experiment: as §3; summary of the method: as §2; remark: listed apart in the source
[18] = molecular target: T1, Human immunodeficiency virus type 1 integrase; experiment: Inhibitory concentration against purified recombinant integrase by strand transferrin vitro assay; summary of the method: as §2

T1 sequence (Q7ZJM1 whole entry): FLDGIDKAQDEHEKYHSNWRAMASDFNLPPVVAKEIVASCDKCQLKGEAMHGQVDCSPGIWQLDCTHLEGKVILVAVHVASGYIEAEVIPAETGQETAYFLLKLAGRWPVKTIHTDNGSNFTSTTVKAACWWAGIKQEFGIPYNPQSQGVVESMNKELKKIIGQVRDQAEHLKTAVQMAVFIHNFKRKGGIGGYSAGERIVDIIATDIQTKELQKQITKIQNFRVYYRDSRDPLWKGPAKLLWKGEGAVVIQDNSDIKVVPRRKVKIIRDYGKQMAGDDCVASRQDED
Human immunodeficiency virus type 1 integrase (Human immunodeficiency virus 1), sequence (Q7ZJM1 as listed by the source): as the sequence (Q7ZJM1 whole entry) above

O=C(CC(O)c1cccnc1)CC(O)c1cccnc1 (stereo not given)
inhibition [1]: 48.1% | inhibition [2]: 19.1% | inhibition [3]: 22.5% | inhibition [4]: 43.2%

CCC/C=C/C=C/[C@@H]1C[C@@H](O)[C@@H](O)C(=O)[C@H]1CO
pIC50 [5]: 3.57 | pIC50 [6]: 3.87 | pIC50 [7]: 3.54 | pIC50 [8]: 3.57 | pIC50 [9]: 3.87 | pIC50 [10]: 3.46 | pIC50 [11]: 3.54 | pIC50 [12]: 3.46

O=C(NCO)NCOCn1c(=O)n(CO)c(=O)n(CO)c1=O
pIC50 [13]: 5.30 | pIC50 [14]: 5.28 | pIC50 [15]: 5.30 | pIC50 [16]: 5.28

CCN(CC)CCCC(C)Nc1ccnc2ccc(Cl)nc12 (stereo not given)
inhibition [1]: 87.4% | inhibition [2]: 30.6% | inhibition [3]: 43.7% | inhibition [4]: 56.6%

C[C@H]1C(=O)c2c(cc(O)c(C3OC(CO)C(O)C(O)C3O)c2O)OC1c1ccc(O)c(O)c1 (stereo not given in full)
pIC50 [5]: 3.99 | pIC50 [6]: 4.32 | pIC50 [7]: 3.91 | pIC50 [8]: 3.99 | pIC50 [9]: 4.32 | pIC50 [10]: 3.75 | pIC50 [11]: 3.90 | pIC50 [12]: 3.75

COc1cc(N)ccc1C(=O)NC(CCC(=O)O)C(=O)O (stereo not given)
pIC50 [5]: 3.69 | pIC50 [6]: 3.57 | pIC50 [7]: 3.57 | pIC50 [8]: 3.69 | pIC50 [9]: 3.57 | pIC50 [10]: 3.64 | pIC50 [11]: 3.57 | pIC50 [12]: 3.64

O=C(NN(CCO)CCO)c1ccccc1
inhibition [1]: 52.4% | inhibition [2]: 43.9% | inhibition [3]: 25% | inhibition [4]: 69.9%

O=C(NCO)c1ccccc1O
inhibition [1]: 61.5% | inhibition [2]: 10.2% | inhibition [3]: 25.8% | inhibition [4]: 55.2%

CCCCCCCCCCCCCCCCCCCN1CN(CO)CN(CO)C1=O
inhibition [1]: 54.4% | inhibition [2]: 43.2% | inhibition [3]: 20.8% | inhibition [4]: 69.7%

O=C(CC(=O)Nc1ccccc1O)Nc1ccccc1O
inhibition [1]: 57.2% | inhibition [2]: 17.6% | inhibition [3]: 23.1% | inhibition [4]: 37%

O=C(CC(O)(c1ccccc1)c1ccc(Cl)cc1)NC(=O)c1ccccc1O (stereo not given)
pIC50 [5]: 4.00 | pIC50 [6]: 3.85 | pIC50 [7]: 3.62 | pIC50 [8]: 4.00 | pIC50 [9]: 3.85 | pIC50 [10]: 3.74 | pIC50 [11]: 3.62 | pIC50 [12]: 3.74

O=C(O)CNC(=O)c1ccccc1O
inhibition [1]: 25% | inhibition [2]: 33.3% | inhibition [3]: 28.9% | inhibition [4]: 33.3%

O=C1Oc2ccccc2C(O)C1C(c1ccccc1)C1C(=O)Oc2ccccc2C1O (stereo not given)
pIC50 [13]: 4.41 | pIC50 [14]: 4.36

O=C(NNC(=O)c1ccccc1O)c1ccccc1O.O=C(NNCC(O)COc1ccccc1)c1ccccc1O (stereo not given)
pIC50 [13]: 5.82 | pIC50 [14]: 5.70 | pIC50 [15]: 6.10 | pIC50 [16]: 5.98

CCN(CC)CCCC(C)Nc1cc(F)cc2cccnc12 (stereo not given)
inhibition [1]: 27.6% | inhibition [2]: 41.2% | inhibition [3]: 36.5% | inhibition [4]: 48.9%

O=C(N/N=C/c1ccc(O)cc1O)N/N=C/c1ccc(O)cc1O
pIC50 [14]: 4.59 | pIC50 [17]: 4.69 | pIC50 [18]: 4.69 | pIC50 [16]: 4.58

O=C(NCCO)c1cc(Cl)ccc1O
inhibition [1]: 0% | inhibition [2]: 2.2% | inhibition [3]: 0.4% | inhibition [4]: 13.4%

O=C(N/N=C/c1ccccc1O)C(O)(c1ccccc1)c1ccccc1
inhibition [1]: 70.5% | inhibition [2]: 56.7% | inhibition [3]: 34.7% | inhibition [4]: 74.1%

O=C(N/N=C/c1ccccc1O)C(O)c1ccccc1 (stereo not given)
inhibition [1]: 77.9% | inhibition [2]: 45.8% | inhibition [3]: 37% | inhibition [4]: 70.2%

O=C(CCCCC(=O)c1ccc(O)cc1O)OCCO
pIC50 [5]: 3.73 | pIC50 [6]: 3.63 | pIC50 [7]: 3.44 | pIC50 [8]: 3.73 | pIC50 [9]: 3.63 | pIC50 [10]: 3.53 | pIC50 [11]: 3.43 | pIC50 [12]: 3.53

COc1cc2oc(-c3ccc(O)cc3)cc(=O)c2c(O)c1C1OC(CO)C(O)C(O)C1O (stereo not given)
inhibition [1]: 92.2% | pIC50 [5]: 3.87 | pIC50 [6]: 3.84 | inhibition [2]: 43.4% | pIC50 [7]: 3.54 | inhibition [3]: 62.7% | pIC50 [8]: 3.87 | pIC50 [9]: 3.84 | pIC50 [10]: 3.65 | inhibition [4]: 66.8% | pIC50 [11]: 3.54 | pIC50 [12]: 3.65

Cc1cc(CC(=O)NCCO)n(CCO)c(=O)c1
inhibition [1]: 90.6% | inhibition [2]: 30.3% | inhibition [3]: 45.3% | inhibition [4]: 47.9%

O=c1ccc2cc(O[C@@H]3O[C@H](CO)[C@@H](O)[C@H](O)[C@H]3O)c(O)cc2o1
inhibition [1]: 67.7% | inhibition [2]: 29.6% | inhibition [3]: 40.8% | inhibition [4]: 34.2%

O=C(OCCO)c1ccccc1O
inhibition [1]: 17.1% | inhibition [2]: 2.6% | inhibition [3]: 10.9% | inhibition [4]: 18.9%

O=C(NO)/C(CC(=O)c1ccc(O)cc1O)=N\O
pIC50 [5]: 4.78 | pIC50 [6]: 4.45 | pIC50 [7]: 4.15 | pIC50 [8]: 4.78 | pIC50 [9]: 4.45 | pIC50 [10]: 4.52 | pIC50 [11]: 4.15 | pIC50 [12]: 4.52
